Screens (PubChem)
Compounds with a hit are over-represented: about 3.1% of the library has one in this group of screens.
GPR7 antag = human neuropeptides B/W receptor 1 antagonism. P48145. 1.1% of 290,000 active. AID 1861. inhibition, % at 4.4 µM. GPR7-expressing cells, fluorescence antagonist assay; in the data active means inhibition above about 16%, passing the limit was not always enough;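 further: cells stimulated with the agonist NPW; 0% = agonist with vehicle and 100% = vehicle without agonist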
Target sequence (P48145 whole entry, looked up): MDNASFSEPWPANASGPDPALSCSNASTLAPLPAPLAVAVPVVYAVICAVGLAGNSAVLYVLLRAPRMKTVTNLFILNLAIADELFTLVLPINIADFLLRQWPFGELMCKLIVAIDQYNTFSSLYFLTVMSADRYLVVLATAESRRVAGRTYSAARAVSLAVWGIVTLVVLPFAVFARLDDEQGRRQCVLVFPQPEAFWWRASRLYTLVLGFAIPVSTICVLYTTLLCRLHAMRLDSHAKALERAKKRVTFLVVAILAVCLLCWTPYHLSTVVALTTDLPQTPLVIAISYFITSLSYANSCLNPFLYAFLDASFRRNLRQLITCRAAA
GalR3 antag = human GalR3 antagonism; O60755; HEK293 GalR3-CNG cAMP membrane potential fluorescence; galR3 body fused to GalR1 C-terminus; inhibition, % at 3 µM; 0.44% of 360,000 active; AID 651719;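 active means inhibition above the screen-wide average plus 3 SD, cut at about 13% in these data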;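 further: forskolin and galanin both at EC90 stimulate the cells; cAMP rise reported by CNG channel membrane potential dye signal; 0% = forskolin plus galanin with DMSO and 100% = forskolin alone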
Target sequence (O60755 1-299 limits assumed): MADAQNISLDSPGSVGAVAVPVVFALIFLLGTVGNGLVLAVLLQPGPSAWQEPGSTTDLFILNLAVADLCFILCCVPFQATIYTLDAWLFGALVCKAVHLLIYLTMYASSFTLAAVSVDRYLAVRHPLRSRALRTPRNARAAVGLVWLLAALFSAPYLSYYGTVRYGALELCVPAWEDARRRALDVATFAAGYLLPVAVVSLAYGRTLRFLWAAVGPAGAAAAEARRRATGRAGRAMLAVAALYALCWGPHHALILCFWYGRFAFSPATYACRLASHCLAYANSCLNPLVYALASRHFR
OX1R antag-1 = antagonists of human orexin 1 receptor (OX1R) | OX1R-expressing cells, FRET antagonist read-out | O43613 | 1.8% of 330,000 active | inhibition, % at 6.6 µM | AID 485270; in the data active means inhibition mostly above about 38%, no sharp cut-off; inactive means mostly below about 40%;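 further: 0% = agonist challenge alone and 100% = reference antagonist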
OX1R antag-2 = blocks the human orexin 1 receptor; O43613; CHO/OX1R cells, Fluo-8 calcium fluorescence, orexin A; inhibition, % at 5 µM; 0.43% of 330,000 active; AID 434989;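 active means inhibition above its plate's threshold, mean inhibition of all tested compounds on the plate plus 3 SD, cut at about 37% in these data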;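 further: 0% = orexin A challenge wells and 100% = SB-334867-A antagonist wells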
CHO parental Ca = counter-screen for OX1R antagonists: effect in parental CHO cells; 0.63% of 330,000 active; parental CHO-K1, ATP-induced calcium, Fluo-8 fluorescence; AID 463079; inhibition, % at 5.6 µM;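 active means inhibition above that plate's mean sample inhibition plus 3 SD, cut at about 26% in these data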;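 further: 0% = ATP-challenged DMSO wells and 100% = DMSO wells without ATP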
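Test system: parental CHO cells; detection: calcium-sensitive Fluo-8 fluorescence; evaluation: percent inhibition of calcium signal; also added: ATP as calcium-mobilizing challenge; repeats: one well per compound; control set: ATP-challenged DMSO wells low, unchallenged DMSO wells high; compound: single nominal dose of 5.6 µM per compound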
An asterisk follows results filed as active; / = not tested or not shown.

SMILES	GPR7 antag	GalR3 antag	OX1R antag-1	OX1R antag-2	CHO parental Ca
CCN1C(=O)c2c(C)nc3ccccc3c2C1=O	-8.5	/	39.2*	-20.3	-14.4
Cc1cc(C)n(-c2nc(NCCCN(C)C)c3c4c(sc3n2)CCCC4)n1	0.0	-4.2	1.7	-21.8	-17.6
CC12CCC3c4ccccc4CCC3(CO1)C2 (stereo not drawn)	/	-3.1	/	/	/
O=C(COc1ccc([N+](=O)[O-])cc1)Nc1cccnc1	4.1	1.8	11.4	-16.9	-4.2
CCOc1ccc(NS(=O)(=O)c2ccc(C(=O)N3CC(C)OC(C)C3)cc2)cc1 (stereo not drawn)	/	-7.4	0.3	73.1*	41.7*
C[C@H](CO)N1C[C@H](C)[C@H](CN(C)C(=O)Nc2ccc3c(c2)OCO3)OCc2cnnn2CCCC1=O	/	-4.8	/	/	/
COc1cccc2cc(C(=O)OCC(=O)N3CC(C)OC(C)C3)c(=O)oc12 (stereo not drawn)	/	-4.3	53.2*	1.3	-10.6
O=C(N/N=C/C=C/c1ccccc1[N+](=O)[O-])c1cccnc1	-11.7	2.9	46.9*	-12.6	-0.7
COC(=O)[C@]12C[C@H](CC(=O)N3CCOCC3)C(=O)N(Cc3ccc4c(c3)OCO4)C1=C[C@H](C(C)(C)C)O[C@@H]2C	/	-4.5	/	/	/
C=C(C)C(=O)Nc1ccc2nn(-c3ccccc3O)nc2c1	/	-5.9	/	/	/
O=C(O)c1oc2ccccc2c1CSc1ccccn1	-11.5	1.7	19.1	-10.0	-4.5
O=S1(=O)CC(N2CCCC2)CN1Cc1cn(Cc2cccc(Cl)c2)nn1 (stereo not drawn)	/	6.4	/	/	/
COc1ccc(S(=O)(=O)N2CCN(CC(=O)Nc3ccc(F)c(F)c3)CC2)cc1	30.1*	3.6	26.1	-3.9	-1.6
c1ccc2c(c1)nc(NCc1ccc3c(c1)OCO3)n2CCN1CCOCC1	-5.0	-2.7	11.9	-11.2	-0.9
CC1(C)C2CCC1(C)C(OCC[N+](C)(C)CC(=O)OC1CCCCC1)C2 (stereo not drawn)	20.2*	-0.4	6.1	-17.5	-4.0
N#Cc1ccsc1NC(=O)COC(=O)c1cc2ccccc2cc1O	-6.3	-4.3	41.1*	-8.3	-13.7
Cc1ccccc1C(=O)N=c1c(C#N)cc2c(=O)n3cccc(C)c3nc2n1Cc1ccco1	-4.1	/	33.1	-25.7	-6.4
CC(C)C[C@@H]1COc2cccc(NCCO)c2S(=O)(=O)N1	/	-4.8	/	/	/
CC(=O)Nc1ccc(NC(=O)C(NS(=O)(=O)c2cccc3nsnc23)C(C)C)cc1 (stereo not drawn)	-4.2	-7.5	55.9*	-24.6	-11.9
COc1ccc(CCn2c(=N)c(C(=O)NCC3CCCO3)cc3c(=O)n4ccccc4nc32)cc1OC (stereo not drawn)	-0.6	3.7	50.2*	-20.3	-10.0
Cc1ccc(NS(=O)(=O)c2ccc(C(=O)N3CCCC(C(F)(F)F)C3)cc2)cc1 (stereo not drawn)	/	-5.9	7.6	45.0*	31.1
CCc1nc2cccnc2n1-c1ccc(CC(=O)O)cc1	-25.6	-8.4	-6.3	4.7	-0.1
CC(=O)c1cc(F)c(N2CCN(C(=O)Cc3ccccc3)CC2)cc1C	11.8	3.2	69.7	58.5*	36.3
COc1ncnc2c1NC1=C(S2)C(=NCCC(=O)O)CC(C)(C)C1	-1.2	-2.7	71.5*	4.6	-6.8
CC(C)C[C@@H]1NC(=O)[C@@H]2CSCCS(=O)(=O)N2C1=O	/	-2.1	/	/	/
SMILES	GPR7 antag	GalR3 antag	OX1R antag-1	OX1R antag-2	CHO parental Ca
O=P(CCO)(c1ccccc1)c1ccccc1	-4.3	-0.6	16.8	-27.2	-10.1
O=C1OC(CN(Cc2ccccc2)Cc2ccccc2)CN1N=Cc1ccc([N+](=O)[O-])o1 (stereo not drawn)	/	-1.9	/	/	/
O=Cc1cscc1[B-](F)(F)F	/	-2.3	/	/	/
Cc1ccc2c(Cl)c(C(=O)NCCCN3CCOCC3)sc2c1	/	-5.4	/	/	/
COC(=O)CCSc1cc(NCCOC(C)=O)c([N+](=O)[O-])c2nonc12	-2.0	9.3	52.9*	-4.8	2.5
Cc1ccc(C(C(=O)NCc2ccccc2)N(Cc2cccs2)C(=O)c2ccc3c(c2)OCCO3)cc1 (stereo not drawn)	-14.2	-4.7	57.6*	12.8	5.8
COc1ccc(NC(=O)n2ncc3c(C)cccc32)cc1OC	-1.9	-11.5	35.2*	-28.9	-21.4
COc1cccc(CNC(=O)[C@H]2CCCN2C(=O)[C@H]2CCCN2C(=O)c2ccc(Cl)cc2)c1	/	-3.6	/	/	/
COCCCNC(=S)N1CCN(c2nc(-c3ccc(F)cc3)cs2)CC1	12.3	-9.9	23.8	-7.0	17.6
CC1CCCC(C)N1C(=O)c1ccc2c(c1)S(=O)(=O)c1ccccc1C2=O (stereo not drawn)	-2.2	-7.3	41.8*	-21.9	-15.3
COc1cc(/C=N/NC(=O)c2cncc(Br)c2)cc([N+](=O)[O-])c1O	-18.6	25.0*	27.0	-16.2	-6.7
CCOC(=O)C1CCCN(C(=O)c2ccc(C(F)(F)F)nc2C)CC1 (stereo not drawn)	/	-1.3	/	/	/
O=S(=O)(c1cccs1)N1CCN(CCOc2ccc(Cl)cc2)CC1	/	0.2	11.3	2.1	-4.1
COc1ccccc1CNC(=O)CSc1ccc(-c2cccs2)nn1	3.2	-2.7	59.3*	-9.2	-20.4
CCOCCC(=O)Nc1ccc2c(c1)c(=O)n(C)n2-c1ccccc1F	/	-5.7	/	/	/
COc1cc(/C=C2/S/C(=N/S(=O)(=O)Cc3ccccc3)NC2=O)c([N+](=O)[O-])cc1OC	-9.1	-6.6	40.7*	-14.2	-4.4
O=Cc1cc(-c2ccccc2)[nH]c1-c1ccccc1	6.9	-10.8	6.1	21.4	74.2*
CCCCNC(=S)Nc1ccc(Cl)cc1	-5.6	1.8	15.8	2.9	4.8
COc1cccc(CNC(=O)CSc2ccc(-c3cccs3)nn2)c1	-4.7	-3.4	58.3*	-16.5	-10.5
CCn1c(CNC(=O)c2cc(OC)c(OC)c(OC)c2)cc2ccccc21	1.3	-10.0	68.8*	4.5	2.8
Cc1c(C(=O)Nc2cc(F)cc(F)c2)cnn1-c1ccccc1	-11.5	-3.0	16.9	-23.1	3.9
O=[N+]([O-])c1cc(C(F)(F)F)ccc1N1CCN(S(=O)(=O)c2ccc3ccccc3c2)CC1	-11.3	16.5*	20.0	-4.2	-4.6
C/C(N)=C(/C#N)C(=O)CSc1nc2cc(Cl)ccc2s1	3.1	-3.7	55.6*	-13.5	-8.3
